Compound activity deposited in PubChem by Broad Institute.
In the library only some 2.5% were active in any assay of this set; here they are far more common.
FGF22 binding-1: binders of recombinant human FGF22 by thermal shift; activity (Tm shift, normalised), % at 9.99 µM; 1.5% of 340,000 active; AID 651658; SYPRO orange fluorescence; percent of sucrose octasulfate shift, DMSO zero; Q9HCT0;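 active = mean Tm shift, scaled 0 neutral to 100 positive control, at about 1.3% or above, every replicate too, limit read from the data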
Target sequence (Q9HCT0 whole entry, looked up): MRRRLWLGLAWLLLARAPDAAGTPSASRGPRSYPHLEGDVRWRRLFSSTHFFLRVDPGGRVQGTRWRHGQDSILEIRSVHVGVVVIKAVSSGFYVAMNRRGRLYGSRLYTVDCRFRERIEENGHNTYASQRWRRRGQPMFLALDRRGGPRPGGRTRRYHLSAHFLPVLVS
S100A4 MyoIIA: blocks human S100A4 binding to myosin IIA peptide. P26447. S100A4/TAMRA-MyoIIA peptide fluorescence polarization. inhibition, % at 10.7 µM. 0.14% of 360,000 active;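 active = mean inhibition of at least 70% across replicates, with every replicate also reaching that level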
Target sequence (P26447 whole entry, looked up): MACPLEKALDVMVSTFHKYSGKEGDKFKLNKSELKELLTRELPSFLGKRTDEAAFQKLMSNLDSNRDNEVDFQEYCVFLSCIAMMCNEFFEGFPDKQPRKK
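Material: human S100A4 monomer with TAMRA-labelled myosin IIA peptide; buffer or medium: HEPES pH 7.2 with CaCl2, KCl, NaCl, DTT, Triton; compound dosing: one concentration per compound; schedule: 5 min incubation before reading; benchmarks: neutral control DMSO, positive control TFP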
SIRT5 block: sirtuin-5 (human) deacylase inhibition. AID 652115. inhibition, % at 15 µM. Purified SirT5, succinyl-peptide AMC, trypsin-coupled fluorescence. Q9NXA8. 1.1% of 330,000 active; in the data active = inhibition above about 15%
miR-122 sensor: miR-122 inhibition in Huh7 cells; Huh7 miR-122 Renilla luciferase sensor, 48 h; neutral wells = 0, positive control = 100; activation (reporter increase), % at 12.5 µM; 0.3% of 340,000 active; AID 602342;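 active = mean replicate activation score at least 90 and every replicate individually at or above 90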;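 note: higher luciferase means less miR-122 activity so hits act as miR-122 inhibitors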
E-sel inducer: E-selectin induction on HUVECs; activation, % at 7.58 µM; HUVEC E-selectin immunofluorescence imaging; normalized: neutral wells 0, TNF-alpha wells 100; 0.37% of 260,000 active;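 active = mean E-selectin-positive cell signal at least 10% of the positive control, reached in at least 60% of replicates, without over 20% cell loss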
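material = human umbilical vein endothelial cells (HUVEC), E-selectin induction | quantity = 3,000 cells/well | medium = EGM-2 growth medium on 0.1% gelatin-coated wells | technique = immunofluorescence imaging | read-out basis = % PE-positive cells | control set = TNF-alpha positive control, DMSO neutral control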
FGF22 binding-2: binds human FGF22 shifting its melting temperature; recombinant FGF22 thermal shift, SYPRO orange fluorescence; AID 720646; thermal shift activity, °C (ΔTm) at 38 µM; shares compounds with FGF22 binding-1; 2% of 1,000 active;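 active = fitted rise in melting shift crosses a set limit at or below the top valid dose tested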
SYPRO no-protein: shows thermal shift signal without protein, FGF22 counter-screen. shares compounds with FGF22 binding-1. compound-only SYPRO orange thermal shift counter-screen, no protein. AC50, µM (titrated, usually from 38 µM). 2% of 1,000 active;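 active = rising signal whose fitted curve reaches the 0.54 level within the top valid dose, showing a melting point, actives reach about 13 µM in these data; inactive = the rest, including activity in the opposite direction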; note: value is where the raw curve crosses a fixed level and not half-maximal
Hits are given with their value; . = inactive; / = no result given; ! = a repeat was not active.

SMILES | FGF22 binding-1 | S100A4 MyoIIA | SIRT5 block | miR-122 sensor | E-sel inducer | FGF22 binding-2 | SYPRO no-protein
CO[C@H]1CN(C)C(=O)c2ccc(NC(=O)c3ccc4c(c3)OCO4)cc2OC[C@@H](C)N(CCC(F)(F)F)C[C@@H]1C | / | . | . | / | . | / | /
Cc1ccc(Cl)cc1NS(=O)(=O)c1ccc2c(c1)NC(=O)C(C)C(=O)N2 (centres undefined) | 1.9 | . | . | / | / | . | .
COc1ccc2c3c([nH]c2c1)[C@H](CO)N(C(=O)c1ccncc1)CC31CN(C(=O)NC(C)C)C1 | / | / | / | / | . | / | /
CC1Cc2ccccc2N1C(=O)CSc1nc(-c2ccccc2)cs1 (centres undefined) | . | . | . | / | / | / | /
C[C@@H]1CN([C@@H](C)CO)C(=O)Cc2cc(NC(=O)Nc3cccc4ccccc34)ccc2O[C@H]1CN(C)S(C)(=O)=O | . | . | . | . | . | / | /
O=C(c1ccc2c(c1)OCO2)N1CC(=O)N2[C@H](CO)[C@H](c3ccc(C#CC4CCCC4)cc3)[C@H]2C1 | / | . | . | / | . | / | /
CCCCCCn1cc(C(=O)OCC)c(=O)c2cc(F)c(F)cc21 | . | . | . | / | . | / | /
O=C(Nc1ccc(F)cc1)N[C@@H]1CC[C@H](CCn2cc(-c3ccc(F)cc3)nn2)O[C@H]1CO | 2.4 | . | . | / | . | . | .
Cc1ccc(S(=O)(=O)N(C)/N=C/c2ccc(N(C)C)cc2)cc1 | 20.4 | . | . | . | . | . | .
C[C@H]1CN([C@@H](C)CO)C(=O)c2cc(NS(=O)(=O)c3cn(C)cn3)ccc2O[C@H]1CN(C)Cc1ccccc1 | 24.5 | . | . | . | . | . | .
C[C@@H]1CN([C@@H](C)CO)S(=O)(=O)c2ccc(C3=CCCC3)cc2O[C@@H]1CN(C)C(=O)Nc1ccc2c(c1)OCO2 | 2.0 | . | . | . | . | . | .
CC(=O)N1[C@H](CO)[C@@H](c2ccccc2)C12CN(C(=O)Cc1ccccc1)C2 | 1.6 | . | . | / | . | . | .
Nc1c(N(CCO)C(=O)COc2ccc(Cl)cc2)c(=O)[nH]c(=O)n1Cc1ccccc1 | 1.8 | . | . | / | . | . | .
Cc1ccc(N2C(=O)CS/C2=C(\C(Cl)=C(Cl)Cl)[N+](=O)[O-])cc1 | . | . | . | . | / | / | /
CCOC(=O)c1c(N)sc(C(=O)Nc2ccccc2)c1C | 2.9 | . | . | / | / | . | .
O=C(Cn1cc(COc2ccc(Br)cc2[N+](=O)[O-])nn1)c1ccc(O)cc1 | 1.7 | . | . | . | . | . | .
CCc1ccc(S(=O)(=O)N/N=C\c2cn(CC(N)=O)c3ccccc23)cc1 | . | . | . | / | / | / | /
CC(C)CC#Cc1ccc2c(c1)O[C@@H](CN(C)C(=O)C1CCCCC1)[C@@H](C)CN([C@@H](C)CO)S2(=O)=O | . | . | . | . | . | / | /
C=CCNC(=S)NC1CC(C)(C)NC(C)(C)C1 | . | . | . | / | . | / | /
COc1cc(/C=C2\CCn3c2nc2cc(C(=O)O)ccc2c3=O)ccc1OC(F)F | 1.4 | . | . | . | . | . | .
N#C[C@@H]1[C@H](c2ccc(-c3cccnc3)cc2)[C@H](CO)N1C(=O)Nc1ccc(F)cc1 | 2.7 | . | . | / | . | . | .
O=c1c(Cl)c(O)c2cccc3c4ccccc4n1c23 | 2.3 | . | . | / | / | . | .
Cc1ccc(C)c(S(=O)(=O)Nc2ccc(O)cc2)c1 | / | / | / | . | / | / | /
COCC(=O)Nc1ccc2c(c1)[C@H]1C[C@@H](CC(=O)NCCN3CCCCC3)O[C@H](CO)[C@H]1O2 | 1.3 | . | . | . | . | . | .
COc1ccc(C#Cc2ccc([C@@H]3[C@H]4CN(C(C)=O)CC(=O)N4[C@H]3CO)cc2)cc1 | / | . | . | / | . | / | /
O=[N+]([O-])c1ccc(/C=N/Nc2ccc3ccccc3c2)o1 | 2.1 | . | . | / | / | . | .
